Common to all, as to assay type: cell-based
Assay [1] has as its target T1, E3 ubiquitin-protein ligase Mdm2/Histone deacetylase 1 (Homo sapiens) (UniProt Q00987+Q13547). The experiment in a line: PROTAC activity at MDM2/HDAC1 in human HCT-116 cells assessed as decrease in HDAC1 abundance by measuring remaining activity at 1 uM measured after 24 hrs by Western blot analysis (reference value: 100%). The method, boiled down: (§1)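 HCT116 cells seeded in six-well plates for 24 h, then exposed 24 h to compound (0.01–10 μM) or DMSO in fresh medium. Lysis in Tris-HCl/NaCl/NP-40/Triton X-100 with protease inhibitor. Bradford-normalised 30 μg protein per lane. Quantitative Western blot used specific HDAC1, HDAC2, HDAC3, LSD1 or Sin3a antibodies with IRDye secondaries. Abundance compared with DMSO, n = 2 replicates.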
A general note: A western blot detects proteins with antibodies after separation by electrophoresis.

Assay [2] deals with T2, E3 ubiquitin-protein ligase Mdm2/Histone deacetylase 3 (Homo sapiens) (UniProt Q00987+O15379). As to the kind of experiment: PROTAC activity at MDM2/HDAC3 in human HCT-116 cells assessed as reduction in HDAC3 abundance by measuring remaining activity at 1 uM measured after 24 hrs by Western blot analysis (reference value: 100%). The gist of the method: (§2)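 HCT116 cells in DMEM with 10% FBS and glutamine/penicillin/streptomycin at 37 °C, 5% CO2. Seeded 4 × 10^5 cells/well, after 24 h treated 24 h with DMSO or compound in fresh medium. Lysed in Tris-HCl/NaCl/NP-40/Triton X-100 buffer with protease inhibitor, Bradford-quantified, 30 μg protein per lane. Quantitative Western blot with specific HDAC1/2/3 antibodies, IRDye secondaries, infrared imaging, versus DMSO. n = 2 replicates.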
T2 sequence (O15379 whole entry, looked up): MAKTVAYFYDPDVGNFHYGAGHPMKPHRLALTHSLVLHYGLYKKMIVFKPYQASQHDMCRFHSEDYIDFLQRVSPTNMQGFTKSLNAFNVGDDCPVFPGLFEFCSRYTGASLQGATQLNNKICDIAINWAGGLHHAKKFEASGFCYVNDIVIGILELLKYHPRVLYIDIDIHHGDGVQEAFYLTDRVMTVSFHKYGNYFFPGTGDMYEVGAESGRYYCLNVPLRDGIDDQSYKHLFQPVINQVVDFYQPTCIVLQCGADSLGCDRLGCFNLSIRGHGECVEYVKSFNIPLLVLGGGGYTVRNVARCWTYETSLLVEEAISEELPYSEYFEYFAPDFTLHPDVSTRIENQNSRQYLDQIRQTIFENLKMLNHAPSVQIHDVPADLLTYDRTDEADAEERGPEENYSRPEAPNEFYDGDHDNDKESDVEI
T2 sequence (Q00987 whole entry, looked up): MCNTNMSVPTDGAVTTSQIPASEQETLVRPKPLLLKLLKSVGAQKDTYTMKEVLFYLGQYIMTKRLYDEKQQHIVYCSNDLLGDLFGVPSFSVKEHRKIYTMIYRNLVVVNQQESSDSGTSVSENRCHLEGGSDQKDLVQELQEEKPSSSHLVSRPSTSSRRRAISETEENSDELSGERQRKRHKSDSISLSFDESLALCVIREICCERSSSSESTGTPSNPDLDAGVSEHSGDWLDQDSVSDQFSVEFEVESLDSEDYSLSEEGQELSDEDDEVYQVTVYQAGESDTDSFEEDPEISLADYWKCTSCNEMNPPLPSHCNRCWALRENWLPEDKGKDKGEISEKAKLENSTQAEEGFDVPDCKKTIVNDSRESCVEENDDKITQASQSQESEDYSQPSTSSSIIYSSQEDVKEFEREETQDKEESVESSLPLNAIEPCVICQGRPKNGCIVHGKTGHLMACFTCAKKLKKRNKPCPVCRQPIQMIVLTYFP

Assay [3] concerns the target T1, E3 ubiquitin-protein ligase Mdm2/Histone deacetylase 1 (Homo sapiens). As to the kind of experiment: PROTAC activity at MDM2/HDAC1 in human HCT-116 cells assessed as decrease in HDAC1 abundance by measuring remaining activity at 0.025 uM measured after 24 hrs by Western blot analysis (reference value: 100%). The gist of the method: as §1
The target is the same in assay [4]. As to the kind of experiment: PROTAC activity at MDM2/HDAC1 in human HCT-116 cells assessed as decrease in HDAC1 abundance by measuring remaining activity at 2.5 uM measured after 24 hrs by Western blot analysis (reference value: 100%). The method, boiled down: as §1
Assay [5] has the same target. As to the kind of experiment: PROTAC activity at MDM2/HDAC1 in human HCT-116 cells assessed as decrease in HDAC1 abundance by measuring remaining activity at 5 uM measured after 24 hrs by Western blot analysis (reference value: 100%). The method, boiled down:
as §1

Assay [6] addresses T2, E3 ubiquitin-protein ligase Mdm2/Histone deacetylase 3 (Homo sapiens). The experiment in a line: PROTAC activity at MDM2/HDAC3 in human HCT-116 cells assessed as reduction in HDAC3 abundance by measuring remaining activity at 0.01 uM measured after 24 hrs by Western blot analysis. The method, boiled down:
as §1

The target is the same in assay [7]. The experiment in a line: PROTAC activity at MDM2/HDAC3 in human HCT-116 cells assessed as reduction in HDAC3 abundance by measuring remaining activity at 0.025 uM measured after 24 hrs by Western blot analysis. The gist of the method:
as §1

The target is the same in assay [8]. As to the kind of experiment: PROTAC activity at MDM2/HDAC3 in human HCT-116 cells assessed as reduction in HDAC3 abundance by measuring remaining activity at 2.5 uM measured after 24 hrs by Western blot analysis. The method, boiled down: as §2
Assay [9] has the same target. The experiment in a line: PROTAC activity at MDM2/HDAC3 in human HCT-116 cells assessed as reduction in HDAC3 abundance by measuring remaining activity at 5 uM measured after 24 hrs by Western blot analysis. The method, boiled down: as §2
Assay [10] concerns the target T3, Paired amphipathic helix protein Sin3a (Homo sapiens) (UniProt Q96ST3).
T3 sequence (whole entry): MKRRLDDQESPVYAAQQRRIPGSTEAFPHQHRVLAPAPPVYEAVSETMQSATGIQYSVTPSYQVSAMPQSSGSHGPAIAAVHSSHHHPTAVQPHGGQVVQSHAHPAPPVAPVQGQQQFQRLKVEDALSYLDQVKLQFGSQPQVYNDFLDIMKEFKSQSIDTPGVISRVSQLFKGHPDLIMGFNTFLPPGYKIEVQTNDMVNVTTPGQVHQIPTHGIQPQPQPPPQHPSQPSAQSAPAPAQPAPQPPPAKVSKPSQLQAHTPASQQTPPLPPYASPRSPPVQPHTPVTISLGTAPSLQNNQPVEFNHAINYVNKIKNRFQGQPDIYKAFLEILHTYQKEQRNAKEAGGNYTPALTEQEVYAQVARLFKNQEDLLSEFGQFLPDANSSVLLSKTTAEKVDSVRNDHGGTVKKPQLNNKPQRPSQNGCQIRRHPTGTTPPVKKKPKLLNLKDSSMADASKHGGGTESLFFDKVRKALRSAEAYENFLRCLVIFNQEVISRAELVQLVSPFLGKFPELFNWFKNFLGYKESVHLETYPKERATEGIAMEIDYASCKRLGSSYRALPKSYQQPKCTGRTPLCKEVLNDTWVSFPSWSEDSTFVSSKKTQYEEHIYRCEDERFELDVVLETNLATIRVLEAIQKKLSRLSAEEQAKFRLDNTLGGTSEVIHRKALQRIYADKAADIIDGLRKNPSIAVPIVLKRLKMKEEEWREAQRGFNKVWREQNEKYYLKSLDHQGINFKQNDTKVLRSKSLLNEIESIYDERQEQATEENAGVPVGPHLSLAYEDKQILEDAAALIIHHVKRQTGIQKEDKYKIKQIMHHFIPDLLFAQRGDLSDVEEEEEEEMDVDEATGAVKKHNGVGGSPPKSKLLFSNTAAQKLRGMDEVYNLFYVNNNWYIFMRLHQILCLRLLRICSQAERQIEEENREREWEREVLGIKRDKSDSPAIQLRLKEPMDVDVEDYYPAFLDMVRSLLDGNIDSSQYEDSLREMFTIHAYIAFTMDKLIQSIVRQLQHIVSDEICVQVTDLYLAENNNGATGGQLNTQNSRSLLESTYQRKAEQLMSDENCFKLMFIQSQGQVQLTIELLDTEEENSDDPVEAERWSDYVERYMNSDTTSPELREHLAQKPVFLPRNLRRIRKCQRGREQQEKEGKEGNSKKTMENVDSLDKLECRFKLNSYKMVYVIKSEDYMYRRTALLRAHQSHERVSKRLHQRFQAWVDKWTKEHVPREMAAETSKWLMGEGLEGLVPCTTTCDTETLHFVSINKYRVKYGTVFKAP
The experiment in a line: Induction of SIN3A degradation in human HCT-116 cells assessed as reduction in SIN3A abundance by measuring remaining activity at 10 uM measured after 24 hrs by Western blot analysis (reference value: 100%). The gist of the method:
as §1

The target of assay [11] is T3, Paired amphipathic helix protein Sin3a (Homo sapiens). The experiment in a line: Induction of SIN3A degradation in human HCT-116 cells assessed as reduction in SIN3A abundance by measuring remaining activity at 0.25 uM measured after 24 hrs by Western blot analysis (reference value: 100%). The gist of the method: as §1
The target is the same in assay [12]. As to the kind of experiment: Induction of SIN3A degradation in human HCT-116 cells assessed as reduction in SIN3A abundance by measuring remaining activity at 0.5 uM measured after 24 hrs by Western blot analysis (reference value: 100%). The method, boiled down:
as §1

Assay [13] has as its target Lysine-specific histone demethylase 1A (Homo sapiens) (UniProt O60341). As to the kind of experiment: Induction of LSD1 degradation in human HCT-116 cells assessed as reduction in LSD1 abundance by measuring remaining activity at 0.025 uM measured after 24 hrs by Western blot analysis (reference value: 100%). The method, boiled down: as §1

T1 sequence (Q00987 whole entry, looked up): as the sequence (Q00987 whole entry, looked up) above
T1 sequence (Q13547 whole entry, looked up): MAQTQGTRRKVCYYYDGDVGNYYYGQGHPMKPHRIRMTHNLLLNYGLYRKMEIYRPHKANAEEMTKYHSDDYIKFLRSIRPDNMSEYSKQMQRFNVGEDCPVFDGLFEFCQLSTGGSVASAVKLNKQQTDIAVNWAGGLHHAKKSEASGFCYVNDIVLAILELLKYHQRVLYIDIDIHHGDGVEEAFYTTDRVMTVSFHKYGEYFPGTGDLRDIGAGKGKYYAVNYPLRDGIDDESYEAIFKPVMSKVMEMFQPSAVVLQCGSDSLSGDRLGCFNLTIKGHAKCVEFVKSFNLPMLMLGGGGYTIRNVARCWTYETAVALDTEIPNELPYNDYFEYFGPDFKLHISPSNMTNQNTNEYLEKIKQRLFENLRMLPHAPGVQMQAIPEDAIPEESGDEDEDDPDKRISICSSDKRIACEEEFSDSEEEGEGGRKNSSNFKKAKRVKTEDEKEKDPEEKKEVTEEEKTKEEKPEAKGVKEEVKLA

In the case of `COc1cc(C(=O)NCCOCCOCCOCCOCCC(=O)Nc2ccc(C(=O)Nc3ccccc3N)cc2)ccc1NC(=O)[C@@H]1N[C@@H](CC(C)(C)C)[C@](C#N)(c2ccc(Cl)cc2F)[C@H]1c1cccc(Cl)c1F`, the Activity in assay [1] stood at 43%; in [2], 104%; in assay [3], 94%; in [4] it was 39%; in [5], 41%; in assay [6], 98%. The Activity in assay [7] is 100%; in [8], 112%; in assay [9], 105%; in assay [10], 45%; in assay [11] it was 92%; in [12], 79%. Also, the Activity in assay [13] turned out to be 102%.

The values are drawn from ChEMBL document CHEMBL5357024, “MDM2 Antagonist Idasanutlin Reduces HDAC1/2 Abundance and Corepressor Partners but Not HDAC3” (ACS Med Chem Lett, 2024).
